# Activity calls are given as the source filed them. No cut-off for these calls is given here.
# Columns and labels:
# [1] = molecular target: T1, Induced myeloid leukemia cell differentiation protein Mcl-1 (Homo sapiens, UniProt Q07820); test: Inhibition of His6-MBP tagged recombinant human Mcl-1 residues 172 to 327 expressed in Escherichia coli assessed as inhibition of interaction with Bak BH3 peptide (GQVGRQLAIIGDDINR) after 3 hrs by fluorescence polarization competition assay
# Homo sapiens = species on record: Homo sapiens; test: Selectivity ratio of Ki for Bcl-XL (unknown origin) to Ki for His6-MBP tagged recombinant human Mcl-1 residues 172 to 327 expressed in Escherichia coli
# Method in brief: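 Ratio computed as Ki(Bcl-xL) divided by Ki(Mcl-1). Both Ki values come from FP competition IC50s converted with the Nikolovska-Coleska equation, averaged over at least two independent assays. Hill-equation fit gives the IC50.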
# [2] = Inhibition of Bcl-XL (unknown origin) after 3 hrs by fluorescence polarization competition assay; design: species or system Homo sapiens
# SK-MEL-5 = test: Antiproliferative activity against human SK-MEL-5 cells after 48 hrs by Cell titer blue viability assay; type: functional, cell-based; conditions: SK-MEL-5, 48 h
# A-375 = test: Antiproliferative activity against human A375 cells after 48 hrs by Cell titer blue viability assay; type: functional, cell-based; conditions: A-375, 48 h
# Method in brief: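 A375 cells seeded at 5,000/well in DMEM with 10% HIFBS and PenStrep, cultured overnight. Compounds added at final 4.69–300 μM (two-fold series) in 1% DMSO; vehicle controls also at 1% DMSO. After 48 h exposure, Cell Titer-Blue added for 2 h, fluorescence read at 560 ex/590 em. Percent viability relative to untreated cells, corrected for cell-free background.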
# [3] = molecular target: T1, Induced myeloid leukemia cell differentiation protein Mcl-1; test: Binding affinity to recombinant human 15N-labeled Mcl-1 (172 to 327 residues) expressed in Escherichia coli by NMR spectroscopy
# Method in brief: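 Proton shifts were referenced to the H2O/HDO signal (4.658 ppm versus external TSP) at 37 °C. The protein was size-exclusion purified to >98% purity by SDS-PAGE, with concentration determined by Bradford assay.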
# T1 sequence (Q07820 whole entry, the tested form may be a part): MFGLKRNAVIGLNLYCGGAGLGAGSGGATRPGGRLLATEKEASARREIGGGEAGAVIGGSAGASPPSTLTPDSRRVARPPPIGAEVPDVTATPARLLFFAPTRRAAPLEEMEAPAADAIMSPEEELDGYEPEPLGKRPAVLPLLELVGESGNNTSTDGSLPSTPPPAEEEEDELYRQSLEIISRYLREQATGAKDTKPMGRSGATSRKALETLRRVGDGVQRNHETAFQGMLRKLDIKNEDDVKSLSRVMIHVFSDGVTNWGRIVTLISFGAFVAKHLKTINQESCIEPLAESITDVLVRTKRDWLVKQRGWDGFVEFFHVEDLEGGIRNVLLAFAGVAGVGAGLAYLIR
SMILES,Ratio Ki (Homo sapiens),Ki ([2]; read-out: Ki) [µM],further results
COC(=O)c1cc(S(=O)(=O)N(CC(C)C)c2ccc(Br)cc2)c2ccccc2c1O,–,–,Ki [1]: > 500 µM
O=C(O)c1cc(S(=O)(=O)Nc2ccc([N+](=O)[O-])cc2)c2ccccc2c1O,5.2,23.3,–
CN(C)S(=O)(=O)c1cc(C(=O)O)c(O)c2ccccc12,–,–,Ki [2]: Not Active
O=C(O)c1cc(S(=O)(=O)Nc2ccc3ccccc3c2)c2ccccc2c1O,15,68.5,–
CC(C)Oc1ccc(NS(=O)(=O)c2cc(C(=O)O)c(O)c3ccccc23)cc1,–,–,Ki [2]: Not Active
O=C(O)c1cc(S(=O)(=O)Nc2ccccc2C(F)(F)F)c2ccccc2c1O,4.8,19.3,–
Cc1cc(Oc2ccc(NS(=O)(=O)c3cc(C(=O)O)c(O)c4ccccc34)cc2)cc(C)c1Cl,4.1,0.48,–
O=C(O)c1cc(S(=O)(=O)NCc2ccc(Cl)cc2)c2ccccc2c1O,16,338,–
O=C(O)c1cc(S(=O)(=O)Nc2ccc(Br)cc2Br)c2ccccc2c1O,5.5,2.31,–
NS(=O)(=O)c1cc(C(=O)O)c(O)c2ccccc12,–,–,Ki [2]: Not Active
O=C(O)c1cc(S(=O)(=O)NCC2CCCCC2)c2ccccc2c1O,11,77.6,–
O=C(O)c1cc(S(=O)(=O)Nc2ccc(Oc3ccc(Cl)cc3Cl)cc2)c2ccccc2c1O,2.4,0.19,–
Cc1cc(C)cc(Oc2ccc(NS(=O)(=O)c3cc(C(=O)O)c(O)c4ccccc34)cc2)c1,1.4,0.39,–
CC(=O)OCOC(=O)c1cc(S(=O)(=O)N(CC(C)C)c2ccc(OC(C)C)cc2)c2ccccc2c1O,–,–,IC50 (SK-MEL-5): 15 µM; inhibition [1]: inactive
Cc1ccc(Oc2ccc(NS(=O)(=O)c3cc(C(=O)O)c(O)c4ccccc34)cc2)cc1,2.5,0.84,–
O=C(O)c1cc(S(=O)(=O)NCc2ccccc2)c2ccccc2c1O,–,–,Ki [2]: Not Active
COC(=O)c1cc(S(=O)(=O)N(CC(C)C)c2ccc(Br)cc2)c2ccccc2c1OC,–,–,Ki [1]: > 500 µM
O=C(O)c1cc(S(=O)(=O)Nc2cccc3ccccc23)c2ccccc2c1O,10,110,–
Cc1cc(Oc2ccc(N(C3CCCC3)S(=O)(=O)c3cc(C(=O)O)c(O)c4ccccc34)cc2)cc(C)c1Cl,8.8,0.29,–
COC(=O)c1cc(S(=O)(=O)N(CC(C)C)c2ccc(OC(C)C)cc2)c2ccccc2c1O,–,–,IC50 (SK-MEL-5): 300 µM; IC50 (A-375): 300 µM; inhibition [1]: inactive
O=C(O)c1cc(S(=O)(=O)Nc2ccc(Oc3cccc(Br)c3)cc2)c2ccccc2c1O,3.8,0.3,–
O=C(O)c1cc(S(=O)(=O)Nc2ccccc2)c2ccccc2c1O,–,–,Ki [2]: Not Active
O=C(O)c1cc(S(=O)(=O)Nc2ccc(Oc3cccc4ccccc34)cc2)c2ccccc2c1O,3.7,0.22,–
Cc1cc(Oc2ccc(N(Cc3ccccc3)S(=O)(=O)c3cc(C(=O)O)c(O)c4ccccc34)cc2)cc(C)c1Cl,–,0.34,IC50 (SK-MEL-5): 90 µM; IC50 (A-375): 50 µM

# Now from value to compound, other results behind:
Ratio Ki (Homo sapiens),Ki ([2]; read-out: Ki) [µM],SMILES,further results
2.1,0.17,Cc1cc(Oc2ccc(N(CC(C)C)S(=O)(=O)c3cc(C(=O)O)c(O)c4ccccc34)cc2)cc(C)c1Cl,–
6,71.9,COc1ccc(NS(=O)(=O)c2cc(C(=O)O)c(O)c3ccccc23)cc1,–
19,51.4,O=C(O)c1cc(S(=O)(=O)Nc2ccc(Br)cc2)c2ccccc2c1O,IC50 (SK-MEL-5): 300 µM; IC50 (A-375): 300 µM
–,6.08,CC(C)CN(c1ccc(OC(C)C)cc1)S(=O)(=O)c1cc(C(=O)O)c(O)c2ccccc12,Activity [3]: Active; IC50 (SK-MEL-5): 300 µM; IC50 (A-375): 150 µM

# Source: ChEMBL document CHEMBL3779852, “Structure-based design of N-substituted 1-hydroxy-4-sulfamoyl-2-naphthoates as selective inhibitors of the Mcl-1 oncoprotein” (Eur J Med Chem, 2016)
